# Diaph inh CS – inhibits diaphorase or chemically oxidizes, flagging diaphorase assay artifacts; diaphorase resazurin-to-resorufin fluorescence, NADH, 16 min; bacterial (C. kluyveri) enzyme, not human; inhibition, % at 20 µM; 0.69% of 190,000 active; AID 1217;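 active means primary screen inhibition at 20 µM above a set limit, cut at about 50% in these data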;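 further: plate controls were DMSO with full reaction for no effect and wells lacking NADH for full effect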
#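 Assay system: diaphorase enzyme from Clostridium kluyveri. Quantity: enzyme working solution with 0.14 U/mL diaphorase. Schedule: reaction incubation of 16 min at room temperature. Technique: resorufin fluorescence, excitation 544 nm, emission 590 nm. Controls: No-NADH positive control and DMSO neutral control.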
# G6PDH CS – counter-screen for G6PDH assay hits: L. mesenteroides G6PDH inhibition | Purified L. mesenteroides G6PDH, diaphorase/resazurin coupled fluorescence, 45 min | inhibition, % at 5 µM | 0.12% of 200,000 active | AID 1020; in the data active means inhibition above about 50%
# Diaphorase act – counter-screen for diaphorase-based assays: diaphorase activators and chemical reducers; Diaphorase/resazurin coupled assay, resorufin fluorescence, 16 min; hits give high values; 1 = vehicle wells, 0 = NADH-free wells; activation factor at 20 µM; 0.005% of 190,000 active; AID 1229;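 active means diaphorase activity raised at least twofold by the compound at 20 µM; inactive means activation factor below 2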
#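 Measured by – red resorufin fluorescence at 544/590 nm excitation/emission · Test system – Clostridium kluyveri diaphorase, purified enzyme · Incubation – reaction time 16 min, room temperature · Buffer or medium – 50 mM HEPES pH 7.4 with 4.542 mM MgCl2, 0.005% Tween 20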
# Arbovirus anti – blocks arbovirus infection | AID 1251 | inhibition, % at 10 µM | arbovirus infection cell-based antiviral screen | 0.37% of 200,000 active; in the data active means inhibition above about 30%
# HKDC1 inh – blocks human hexokinase HKDC1 activity; Q2TB90; recombinant HKDC1, G6PDH/diaphorase resazurin coupled fluorescence; inhibition, % at 20 µM; 0.16% of 340,000 active; AID 493160;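 active means inhibition above about 35% when tested at 20 µM, limit read from the data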;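 further: plate controls were DMSO wells with enzyme for no effect and DMSO wells lacking enzyme for full effect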
# Target sequence (Q2TB90 whole entry, looked up): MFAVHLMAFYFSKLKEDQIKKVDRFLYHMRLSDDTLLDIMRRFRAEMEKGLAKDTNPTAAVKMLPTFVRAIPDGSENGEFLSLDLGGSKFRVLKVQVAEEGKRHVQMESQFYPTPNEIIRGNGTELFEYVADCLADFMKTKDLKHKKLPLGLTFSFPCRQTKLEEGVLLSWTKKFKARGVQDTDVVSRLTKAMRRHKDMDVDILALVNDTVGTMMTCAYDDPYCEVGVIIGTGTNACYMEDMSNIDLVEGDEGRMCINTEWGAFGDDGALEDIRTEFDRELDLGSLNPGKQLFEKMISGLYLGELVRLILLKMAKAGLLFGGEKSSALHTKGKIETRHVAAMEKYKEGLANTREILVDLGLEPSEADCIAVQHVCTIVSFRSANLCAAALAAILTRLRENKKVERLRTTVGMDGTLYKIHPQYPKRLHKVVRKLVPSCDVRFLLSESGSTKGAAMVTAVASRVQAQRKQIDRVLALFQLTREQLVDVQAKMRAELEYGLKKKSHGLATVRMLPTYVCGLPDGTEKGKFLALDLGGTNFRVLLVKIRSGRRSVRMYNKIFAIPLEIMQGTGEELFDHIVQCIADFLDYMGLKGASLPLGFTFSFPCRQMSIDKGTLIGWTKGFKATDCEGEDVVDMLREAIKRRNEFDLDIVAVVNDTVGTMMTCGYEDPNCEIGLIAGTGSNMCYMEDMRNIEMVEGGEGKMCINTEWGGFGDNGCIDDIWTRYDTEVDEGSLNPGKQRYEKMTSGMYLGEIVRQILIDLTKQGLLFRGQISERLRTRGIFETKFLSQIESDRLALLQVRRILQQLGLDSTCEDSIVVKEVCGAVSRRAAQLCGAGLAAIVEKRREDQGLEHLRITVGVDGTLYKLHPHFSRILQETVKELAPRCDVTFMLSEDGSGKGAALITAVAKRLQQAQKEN
#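 Assay system: in-house recombinant HK5 (HKDC1) enzyme. Input: HKDC1 at 5 µg/mL. Medium: Tris pH 8.0 buffer with MgCl2, Tween-20, BSA, BME. Dosing: single 20 µM dose. Schedule: 90 min reaction incubation at room temperature, dark. Signal: resazurin-to-resorufin fluorescence via G6PDH and diaphorase coupling, 525/613 nm. Controls: DMSO-enzyme wells negative, buffer-substituted wells positive.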
# * marks the source's active call; other numbers are inactive results; · = no result shown. This is a sample that favours compounds with a hit; in the whole collection about 0.74% have one here.
SMILES,Diaph inh CS,G6PDH CS,Diaphorase act,Arbovirus anti,HKDC1 inh
CCCCn1c(N)c(N(Cc2ccccc2OC)C(=O)C(C)Oc2ccc(Br)cc2)c(=O)[nH]c1=O (stereo not drawn),·,·,·,·,-4.6
CCCCN1CC(COCc2ccccc2)Oc2cccc(Oc3ccc(F)cc3)c2S1(=O)=O (stereo not drawn),·,·,·,·,0.2
CCCC1=NN2C(=N)/C(=C\c3ccc(SCc4ccco4)o3)C(=O)N=C2S1,51.4*,-1.7,0.5,31.9*,27.8
N#Cc1c(-c2cccc(Br)c2)cc(-c2ccco2)[nH]c1=O,66.7*,5.6,0.3,12.7,6.1
O=[N+]([O-])c1cccc(N/N=C/c2cccc(O)c2O)c1,52.0*,25.3,0.5,-22.9,12.3
Cc1nn(-c2ccccc2)c(Cl)c1/C=N/Nc1ccc(Cl)c(C(=O)O)c1,13.4,-0.4,0.9,88.7*,15.2
Cc1cc(Br)ccc1-n1[nH]c(C)c(C=Nc2cccc3nsnc23)c1=O,61.1*,14.7,0.4,-15.0,6.3
CCc1ccc(NC(=O)C(C)OC(=O)c2ccc(-n3cnnn3)cc2)cc1 (stereo not drawn),·,·,·,·,-7.7
Cc1ccc(-n2nc3cc(C)c(N)cc3n2)cc1,76.4*,24.6,0.2,-5.5,12.3
CCCCC1OC2(C)OC(=N)C1(C#N)C(C#N)(C#N)C2c1ccccc1 (stereo not drawn),57.7*,-21.4,0.4,-6.5,10.0
O=C(CCc1nnc2ccc(NCc3ccccc3)nn12)NCC1CCN(C2CCCC2)C1 (stereo not drawn),·,·,·,·,0.8
O=[N+]([O-])c1cc(Br)ccc1C[n+]1ccccc1,·,·,·,·,-3.0
Cc1cc(=O)n2cccc(O)c2n1,63.0*,56.5*,0.4,3.2,-2.7
CC(C)(C)N1C(=O)Cc2c1nc(N)c1c(N)nc(N3CCCCC3CO)c(C#N)c21 (stereo not drawn),56.5*,46.4,0.4,-2.7,24.7
CCOC(=O)c1cc2c(N)c(C(=O)c3ccc(Br)cc3)sc2[nH]c1=O,26.9,0.4,0.7,32.3*,14.1
O=S(=O)(c1ccc(NC(=S)NCCc2ccccc2)cc1)N1CCOCC1,25.5,-0.2,0.7,1.6,-3.8
CCC1=NN2C(=N)/C(=C\c3ccc(SCc4ccco4)o3)C(=O)N=C2S1,55.5*,0.9,0.4,62.2*,14.5
Nc1nc2c(s1)CCc1ccccc1-2,·,·,·,·,16.3
Oc1ccc(-c2csc(Nc3ncccn3)n2)cc1O,51.8*,29.0,0.5,-2.2,0.6
O=[N+]([O-])c1cccc(-c2cc(-c3cc(Br)ccc3O)[nH]n2)c1,·,·,·,·,1.3
CC(C)C[C@H]1CNC(=O)C(=O)N1CC1CCN(CCc2ccc(-c3ccccc3)cc2)CC1,·,·,·,·,0.0
CSc1cc(-c2ccc(Cl)cc2)[nH]c(=O)c1C#N,6.9,-2.2,0.9,-10.0,7.7
CC(C)c1cc(C(F)(F)F)n2nc(C(=O)Nc3ccc4c(c3)OCO4)cc2n1,14.7,7.2,0.9,30.7*,4.3
O=C(COC(=O)c1ccc2ncsc2c1)Nc1ccccc1Br,·,·,·,·,-2.1
CN(C)c1ccc(CNC(=O)CCc2ccc(S(=O)(=O)N3CCCCCC3)cc2)cc1,·,·,·,·,-2.7
SMILES,Diaph inh CS,G6PDH CS,Diaphorase act,Arbovirus anti,HKDC1 inh
Cc1[nH]c2ccccc2c1C(=O)C(=O)N1CCN(c2ccccc2)CC1,·,·,·,·,3.4
COc1ccc(Nc2cc(NCCCO)c([N+](=O)[O-])c3nonc23)cc1,·,·,·,·,10.5
CN(C(=O)c1cccc(NC(=O)Cc2ccc(NC(=O)C3CCCN(C(=O)C4CCC4)C3)cc2)c1)C1CCCC1 (stereo not drawn),·,·,·,·,-2.0
O=C1NC(=S)S/C1=C\c1ccc(SCc2ccco2)o1,80.9*,13.2,0.2,18.2,50.6*
Cc1ccc(N2C(=O)C(Cl)=C(N3CCCCCC3)C2=O)c(C)c1,·,·,·,·,1.6
CCOc1ccc(C=NNC(=O)c2cccc3ccccc23)cc1OCC,·,·,·,·,1.4
CCN1CCc2c(sc3c2c(NCc2ccco2)nc2nnnn23)C1,14.9,-13.7,0.9,32.5*,14.5
CSc1nnc(C)c(=O)n1COC(=O)COc1ccc(Cl)cc1,17.9,14.1,0.8,14.4,-2.8
S=c1nc(-c2ccccc2)oc2c1CCCC2,65.0*,3.0,0.3,9.9,3.5
CC1CC(=O)c2c(cc3c(-c4c(O)cc(O)c5c(O)c6c(cc45)OC(C)CC6=O)c(O)cc(O)c3c2O)O1 (stereo not drawn),63.9*,18.5,0.4,5.3,11.9
O=[N+]([O-])c1ccc(Cl)c(C2Nc3cccc4cccc(c34)N2)c1,57.4*,6.8,0.4,-3.6,14.9
CCOc1ccc(C2=Nn3c(nnc3-c3ccccc3OC)SC2)cc1,15.2,7.2,0.8,-24.3,0.4
C[C@@H]1O[C@@H](Oc2c(-c3cc(O)c(O)c(O)c3)oc3cc(O)cc(O)c3c2=O)[C@H](O)[C@H](O)[C@H]1O,70.9*,34.4,0.3,8.4,0.9
S=c1[nH]ncn1/N=C/c1ccc(Br)cc1,41.8,-0.1,0.6,1.3,9.6
COc1cc(CNc2ccc3[nH]c(=O)[nH]c3c2)ccc1OCC(=O)NC(C)(C)C,69.2*,14.0,0.3,6.7,6.2
O=C(Cc1ccccc1)N/N=C/c1ccc2cccc(O)c2n1,15.1,56.2*,0.8,-0.2,5.6
Cc1ccc2c(c1)N/C(=C(\C=C(/Cl)[N+](=O)[O-])[N+](=O)[O-])N2,74.9*,25.7,0.3,3.7,·
O=[N+]([O-])c1cc(/C=N\Nc2nc(-c3ccccc3)cs2)ccc1O,-5.5,12.6,1.1,48.2*,2.6
COc1ccccc1/C=N/NC(=O)c1ccc2c(c1)OCO2,·,·,·,·,3.9
Cc1csc(NC(=O)C2COc3ccccc3O2)n1 (stereo not drawn),19.0,2.9,0.8,-6.1,6.2
COc1ccc(Cl)cc1NC(=O)CN(C)C(=O)c1cc2c(s1)CCCC2,·,·,·,·,4.7
Cc1c(C)c(C)c(S(=O)(=O)NCCC(=O)N2CCN(Cc3ccc(C#N)cc3)CC2)c(C)c1C,·,·,·,·,-2.4
N/C(=N\O)c1cccc(CS(=O)(=O)c2ccccn2)c1,·,·,·,·,-1.4
Cc1cc(O)c(Oc2cc(C)cc(O)c2O)c(O)c1,71.3*,38.7,0.3,-0.9,5.1
Cc1cc(-c2nc3cc(F)ccc3s2)ccc1N,·,·,·,·,-0.8
SMILES,Diaph inh CS,G6PDH CS,Diaphorase act,Arbovirus anti,HKDC1 inh
O=C(Nc1nnc(SCc2ccccc2Cl)s1)C1COc2ccccc2O1 (stereo not drawn),20.8,1.1,0.8,41.2*,7.3
CCc1ccc(-n2nc3cc(C)c(N)cc3n2)cc1,·,·,·,·,23.3
COc1ccc(-c2c(=O)n(OCc3ccccc3[N+](=O)[O-])c3ccccc3[n+]2[O-])c(OC)c1,51.1*,-1.6,0.5,3.8,-1.9
Brc1ccc(Br)c2cnccc12,·,·,·,·,-2.8
S=c1[nH]cnc2scc(-c3ccccc3)c12,64.1*,-13.8,0.4,-0.1,-1.8
COc1ccccc1OCCNC(=O)c1c(-c2ccccc2Cl)noc1C,·,·,·,·,-6.3

# Screening data deposited in PubChem BioAssay by several laboratories.
